Publication PMC3076632 (Journal of medicinal chemistry, 2011)

Key:
Assay type in all cases: cell-based
human Nod1 = biological target: T1, human Nod1 (Homo sapiens, UniProt Q9Y239); test: NF-κB induction in HEK-Blue cells; details: for Nod1-agonistic activity (in words): primary screen, NF-κB induction
T1 sequence (Q9Y239 1-953): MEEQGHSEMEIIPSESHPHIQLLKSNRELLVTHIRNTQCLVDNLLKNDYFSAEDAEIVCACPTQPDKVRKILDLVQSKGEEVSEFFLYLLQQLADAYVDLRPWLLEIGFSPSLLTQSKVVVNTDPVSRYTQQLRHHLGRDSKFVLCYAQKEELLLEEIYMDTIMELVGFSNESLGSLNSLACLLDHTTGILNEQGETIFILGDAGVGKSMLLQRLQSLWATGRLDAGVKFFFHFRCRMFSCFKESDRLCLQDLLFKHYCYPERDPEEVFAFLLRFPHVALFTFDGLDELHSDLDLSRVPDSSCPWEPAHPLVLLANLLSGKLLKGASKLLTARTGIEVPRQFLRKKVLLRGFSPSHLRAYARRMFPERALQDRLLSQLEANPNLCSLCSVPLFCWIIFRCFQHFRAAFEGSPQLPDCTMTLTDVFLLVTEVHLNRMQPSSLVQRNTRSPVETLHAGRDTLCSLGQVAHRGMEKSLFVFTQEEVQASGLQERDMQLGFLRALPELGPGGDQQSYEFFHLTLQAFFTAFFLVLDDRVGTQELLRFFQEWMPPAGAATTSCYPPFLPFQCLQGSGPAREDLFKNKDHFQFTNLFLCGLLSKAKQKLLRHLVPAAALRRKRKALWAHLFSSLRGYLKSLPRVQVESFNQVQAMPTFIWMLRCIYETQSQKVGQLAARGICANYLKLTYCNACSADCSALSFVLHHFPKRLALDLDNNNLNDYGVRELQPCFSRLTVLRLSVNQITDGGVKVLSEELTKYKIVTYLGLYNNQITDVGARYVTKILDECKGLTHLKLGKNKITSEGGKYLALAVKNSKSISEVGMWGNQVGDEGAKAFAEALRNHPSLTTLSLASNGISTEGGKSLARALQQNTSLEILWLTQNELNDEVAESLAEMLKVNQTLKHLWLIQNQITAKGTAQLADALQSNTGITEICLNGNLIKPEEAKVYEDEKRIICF
Summary of the method: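 HEK-Blue cells stably express secreted alkaline phosphatase (sAP) under NF-κB/AP-1 promoters. Cells were grown to confluency, then exposed to graded concentrations of test compound. Extracellular sAP in the supernatant, taken as proportional to Nod1-mediated NF-κB induction, was measured spectrophotometrically at 620 nm with an alkaline phosphatase-specific chromogen in the detection medium.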

[1] = system: p38 MAPK in the granulocytic population in whole human blood; test: Phosflow flow cytometric assay for p38MAPK in whole human blood; details: ex vivo whole human blood, granulocytes, 15 minutes at 37°C, flow cytometry
Summary of the method: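 Heparinised fresh whole human blood was exposed to graded concentrations of test compound in saline for 15 min at 37°C. One-step erythrocyte lysis and leukocyte fixation, wash (500 g, 8 min), permeabilisation in ice-cold methanol for 30 min, two PBS washes. Staining for 60 min with PE-anti-phospho-p38 (pT180/pY182) mAb or matched PE mouse IgG1κ isotype control. Single-colour PE flow cytometry, 20,000 gated events.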

[2] = system: CD11b in the granulocytic population in whole human blood; test: CD11b flow cytometric assay in whole human blood; details: ex vivo whole human blood, granulocytes, 1 hour at 37°C, flow cytometry
Summary of the method: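 Fresh anticoagulated whole human blood was incubated with graded dilutions of test compound for 1 h at 37°C, with saline negative controls. Samples were chilled on ice for 15 min, then stained with anti-CD11b/Mac-1 antibody for 30 min on ice so that only surface CD11b was labelled. Erythrocytes were lysed and leukocytes fixed in one step in pre-warmed lyse/fix buffer, then washed twice (200 g, 5 min). Single-colour PE flow cytometry, 20,000 gated events.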

Human PBMCs = test: Transcriptomal profiling; details: 20 μg/mL
Summary of the method: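 PBMCs from fresh heparinised human blood were stimulated with test compound at 20 μg/mL for 2 h; total RNA was extracted from treated and negative-control samples. 4 μg RNA per sample was hybridised to U133 plus 2.0 arrays. Chips passed QC (5′/3′ ratio < 3.0), were scaled to target intensity 500 and normalised, with absent-call genes filtered. Differential expression was defined as ≥2-fold change versus negative control.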

Compound | Nod1-agonistic activity (in words) (human Nod1) | p38 MAPK upregulation (in words) [1] | CD11b upregulation (in words) [2] | further results
CCCCCCCCCCCC(=O)N[C@H](CCC(=O)NC(CCCCC(=O)O)C(=O)O)C(=O)O (stereo partly drawn) [Compound 67, 2-((R)-4-carboxy-4-dodecanamidobutanamido)heptanedioic acid] | abrogation of activity |  |  | 
CCCCCCCCCCCCN(CCCCCCCCCCCC)[C@H](CCC(=O)NC(CCCC(N)C(=O)O)C(=O)O)C(=O)O (stereo partly drawn) [Compound 27, 2-Amino-6-((R)-4-carboxy-4-(didodecylamino)butanamido) heptanedioic acid] |  | more potent than 16 | more potent than 16 | pathway analysis of induced gene transcripts (in words) (Human PBMCs; IPA pathway analysis): activation of pathways involving signaling mediated by Triggering Receptor Expressed on Myeloid Cells 1; Fold change IL1B (interleukin 1, beta), up (Human PBMCs; probe set 39402_at, two hours, up): 4.45 fold; Fold change IL1RN (interleukin 1 receptor antagonist), up (Human PBMCs; probe set 212659_s_at, two hours, up): 8.19 fold; Fold change IL1RN (interleukin 1 receptor antagonist), up (Human PBMCs; probe set 216243_s_at, two hours, up): 7.54 fold; Fold change IL1RN (interleukin 1 receptor antagonist), up (Human PBMCs; probe set 216244_at, two hours, up): 8.27 fold
N[C@H](CCC(=O)N[C@H](CCC[C@H](N)C(=O)O)C(=O)O)C(=O)O [γ-glutamyl-meso-diaminopimelic acid, reference compound] | inactive | inactive | inactive | 
CCCCCCCCCCCC(=O)N[C@H](CCC(=O)N[C@H](CCCCN)C(=O)O)C(=O)O [Compound 73, (R)-6-Amino-2-((R)-4-carboxy-4-dodecanamidobutanamido) hexanoic acid] | bereft of any activity |  |  | 
CCCCCCCCCCCC(=O)N[C@H](CCC(=O)NC(CCCC(N)C(=O)O)C(=O)O)C(=O)O (stereo partly drawn) [Compound 16, 2-Amino-6-((R)-4-carboxy-4-dodecanamidobutanamido) heptanedioic acid] |  | upregulated in a dose-dependent manner | upregulated in a dose-dependent manner | EC50 (human Nod1): ~0.03 nM
CCCCCCCCCCCC(=O)N[C@H](CCC(=O)NCCCCCN)C(=O)O [Compound 69, (R)-5-((5-Aminopentyl)amino)-2-dodecanamido-5-oxopentanoic acid] | abrogation of activity |  |  | 
